Source: ChEMBL document CHEMBL1124553, “Brain-specific chemical delivery systems for beta-lactam antibiotics. In vitro and in vivo studies of some dihydropyridine and dihydroisoquinoline derivatives of benzylpenicillin in rats” (J Med Chem, 1989)
Values belong to the compound of their own block, whether it stands above or below them.

Columns and labels:
Rattus norvegicus [1] = assay: Concentration of compound in rat kidney after intravenous injection of 20 mg/kg benzyl-penicillin after 1 min; assay type: functional, organism-based; set-up: dose 20 mg/kg
Method in brief: (§1)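 Male Sprague-Dawley rats (200-250 g), conscious, received 60 µmol/kg (equimolar to 20 mg/kg benzylpenicillin) by tail-vein injection. Benzylpenicillin K was given in water/ethanol/propylene glycol, and the delivery systems in ethanol:propylene glycol 7:3, at 20 mg/mL. Rats were decapitated at set times (4-6 per point), with trunk blood heparinized and brain, kidney, liver and lung frozen. Benzylpenicillin was measured by disk microbioassay (Bacillus subtilis ATCC 6633) after >5-volume sterile-water dilution or homogenization, against matrix calibration curves; assay limit 0.05 µg/mL.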

Rattus norvegicus [2] = assay: Concentration of compound in rat kidney after intravenous injection of 20 mg/kg benzyl-penicillin after 20 min; assay type: functional, organism-based; set-up: dose 20 mg/kg; method in brief: as §1
Rattus norvegicus [3] = assay: Concentration of compound in rat kidney after intravenous injection of 20 mg/kg benzyl-penicillin after 3 min; assay type: functional, organism-based; set-up: dose 20 mg/kg; method in brief: as §1
Rattus norvegicus [4] = assay: Concentration of compound in rat kidney after intravenous injection of 20 mg/kg benzyl-penicillin after 40 min; assay type: functional, organism-based; set-up: dose 20 mg/kg; method in brief: as §1
Rattus norvegicus [5] = assay: Concentration of compound in rat kidney after intravenous injection of 20 mg/kg benzyl-penicillin after 5 min; assay type: functional, organism-based; set-up: dose 20 mg/kg; method in brief: as §1
Rattus norvegicus [6] = assay: Concentration of compound in rat kidney after intravenous injection of 20 mg/kg benzyl-penicillin after 60 min; assay type: functional, organism-based; set-up: dose 20 mg/kg; method in brief: as §1
Rattus norvegicus [7] = assay: Concentration of compound in rat kidney after intravenous injection of 20 mg/kg benzyl-penicillin after 10 min; assay type: functional, organism-based; set-up: dose 20 mg/kg; method in brief: as §1
Rattus norvegicus [8] = assay: Concentration of compound in rat liver after intravenous injection of 20 mg/kg benzyl-penicillin after 1 min; assay type: functional, organism-based; set-up: dose 20 mg/kg; method in brief: as §1
Rattus norvegicus [9] = assay: Concentration of compound in rat liver after intravenous injection of 20 mg/kg benzyl-penicillin after 10 min; assay type: functional, organism-based; set-up: dose 20 mg/kg; method in brief: as §1
Rattus norvegicus [10] = assay: Concentration of compound in rat liver after intravenous injection of 20 mg/kg benzyl-penicillin after 20 min; assay type: functional, organism-based; set-up: dose 20 mg/kg; method in brief: as §1
Rattus norvegicus [11] = assay: Concentration of compound in rat liver after intravenous injection of 20 mg/kg benzyl-penicillin after 3 min; assay type: functional, organism-based; set-up: dose 20 mg/kg; method in brief: as §1
Rattus norvegicus [12] = assay: Concentration of compound in rat liver after intravenous injection of 20 mg/kg benzyl-penicillin after 40 min; assay type: functional, organism-based; set-up: dose 20 mg/kg; method in brief: as §1
Rattus norvegicus [13] = assay: Concentration of compound in rat liver after intravenous injection of 20 mg/kg benzyl-penicillin after 5 min; assay type: functional, organism-based; set-up: dose 20 mg/kg; method in brief: as §1
Rattus norvegicus [14] = assay: Concentration of compound in rat blood after intravenous injection of 20 mg/kg benzyl-penicillin after 1 min; assay type: functional, organism-based; set-up: dose 20 mg/kg; method in brief: as §1
Rattus norvegicus [15] = assay: Concentration of compound in rat blood after intravenous injection of 20 mg/kg benzyl-penicillin after 10 min; assay type: functional, organism-based; set-up: dose 20 mg/kg; method in brief: as §1
Rattus norvegicus [16] = assay: Concentration of compound in rat blood after intravenous injection of 20 mg/kg benzyl-penicillin after 20 min; assay type: functional, organism-based; set-up: dose 20 mg/kg; method in brief: as §1
Rattus norvegicus [17] = assay: Concentration of compound in rat blood after intravenous injection of 20 mg/kg benzyl-penicillin after 3 min; assay type: functional, organism-based; set-up: dose 20 mg/kg; method in brief: as §1
Rattus norvegicus [18] = assay: Concentration of compound in rat blood after intravenous injection of 20 mg/kg benzyl-penicillin after 40 min; assay type: functional, organism-based; set-up: dose 20 mg/kg; method in brief: as §1
Rattus norvegicus [19] = assay: Concentration of compound in rat blood after intravenous injection of 20 mg/kg benzyl-penicillin after 5 min; assay type: functional, organism-based; set-up: dose 20 mg/kg; method in brief: as §1
Rattus norvegicus [20] = assay: Concentration of compound in rat blood after intravenous injection of 20 mg/kg benzyl-penicillin after 60 min; assay type: functional, organism-based; set-up: dose 20 mg/kg; method in brief: as §1
Rattus norvegicus [21] = assay: Concentration of compound in rat brain after intravenous injection of 20 mg/kg benzyl-penicillin after 1 min; assay type: functional, organism-based; set-up: dose 20 mg/kg; method in brief: as §1
Rattus norvegicus [22] = assay: Concentration of compound in rat brain after intravenous injection of 20 mg/kg benzyl-penicillin after 10 min; assay type: functional, organism-based; set-up: dose 20 mg/kg; method in brief: as §1
Rattus norvegicus [23] = assay: Concentration of compound in rat brain after intravenous injection of 20 mg/kg benzyl-penicillin after 3 min; assay type: functional, organism-based; set-up: dose 20 mg/kg; method in brief: as §1
Rattus norvegicus [24] = assay: Concentration of compound in rat brain after intravenous injection of 20 mg/kg benzyl-penicillin after 5 min; assay type: functional, organism-based; set-up: dose 20 mg/kg; method in brief: as §1
Rattus norvegicus [25] = assay: Concentration of compound in rat liver after intravenous injection of 20 mg/kg benzyl-penicillin after 60 min; assay type: functional, organism-based; set-up: dose 20 mg/kg; method in brief: as §1
Rattus norvegicus [26] = assay: Concentration of compound in rat lung after intravenous injection of 20 mg/kg benzyl-penicillin after 1 min; assay type: functional, organism-based; set-up: dose 20 mg/kg; method in brief: as §1
Rattus norvegicus [27] = assay: Concentration of compound in rat lung after intravenous injection of 20 mg/kg benzyl-penicillin after 10 min; assay type: functional, organism-based; set-up: dose 20 mg/kg; method in brief: as §1
Rattus norvegicus [28] = assay: Concentration of compound in rat lung after intravenous injection of 20 mg/kg benzyl-penicillin after 20 min; assay type: functional, organism-based; set-up: dose 20 mg/kg; method in brief: as §1
Rattus norvegicus [29] = assay: Concentration of compound in rat lung after intravenous injection of 20 mg/kg benzyl-penicillin after 3 min; assay type: functional, organism-based; set-up: dose 20 mg/kg; method in brief: as §1
Rattus norvegicus [30] = assay: Concentration of compound in rat lung after intravenous injection of 20 mg/kg benzyl-penicillin after 40 min; assay type: functional, organism-based; set-up: dose 20 mg/kg; method in brief: as §1
Rattus norvegicus [31] = assay: Concentration of compound in rat lung after intravenous injection of 20 mg/kg benzyl-penicillin after 5 min; assay type: functional, organism-based; set-up: dose 20 mg/kg; method in brief: as §1
Rattus norvegicus [32] = assay: Concentration of compound in rat lung after intravenous injection of 20 mg/kg benzyl-penicillin after 60 min; assay type: functional, organism-based; set-up: dose 20 mg/kg; method in brief: as §1
[33] = Half-life for disappearance of compound from dog whole blood; assay type: ADME, organism-based, Canis lupus familiaris
Method in brief: (§2)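 Freshly collected whole blood, or 10% w/v brain homogenate in pH 7.4 phosphate buffer (ionic strength 0.15), was prewarmed to 37 °C. Compound was spiked from an 8 mM DMSO stock to 40 µM final. Timed samples were quenched in 8% DMSO/acetonitrile, centrifuged, filtered and analyzed by reversed-phase C8 HPLC with UV detection. K came from linear regression of log peak height versus time, with t1/2 derived from it. Values are mean ± SE of three determinations in different animal samples.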

[34] = Half-life for disappearance of compound from rat 10% brain homogenate; assay type: ADME; method in brief: as §2
[35] = Half-life for disappearance of compound from rat whole blood; assay type: ADME, organism-based; method in brief: as §2
Canis familiaris = species on record: Canis familiaris; assay: Pseudo first-order rate constant (K) for disappearance of compound from dog whole blood; assay type: ADME, organism-based, Canis lupus familiaris; method in brief: as §2
Rattus norvegicus [36] = species on record: Rattus norvegicus; assay: Pseudo first-order rate constant (K) for disappearance of compound from rat 10% brain homogenate; assay type: ADME
Method in brief: (§3)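 Freshly collected whole blood (rat trunk blood; rabbit) or 10% w/v brain homogenate made in pH 7.4 phosphate buffer (μ = 0.15), prewarmed to 37 °C. Compound added from 8 mM DMSO stock to a final 40 μM. Timed 0.3 mL samples were quenched in 8% DMSO/acetonitrile, centrifuged, filtered and analysed by reversed-phase C8 HPLC-UV. K came from linear regression of log peak height versus time; n=3 animal samples.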

[37] = Pseudo first-order rate constant (K) for disappearance of compound from rat whole blood; assay type: ADME, tissue-based; method in brief: as §3
[38] = Half-life for disappearance of compound from human whole blood; assay type: ADME, organism-based; method in brief: as §2
[39] = Half-life for disappearance of compound from rabbit 10% brain homogenate; assay type: ADME, Oryctolagus cuniculus; method in brief: as §2
[40] = Half-life for disappearance of compound from rabbit whole blood; assay type: ADME, organism-based, Oryctolagus cuniculus; method in brief: as §2
Homo sapiens = species on record: Homo sapiens; assay: Pseudo first-order rate constant (K) for disappearance of compound from human whole blood; assay type: ADME, organism-based; method in brief: as §2
Oryctolagus cuniculus [41] = species on record: Oryctolagus cuniculus; assay: Pseudo first-order rate constant (K) for disappearance of compound from rabbit 10% brain homogenate; assay type: ADME; method in brief: as §3
Oryctolagus cuniculus [42] = species on record: Oryctolagus cuniculus; assay: Pseudo first-order rate constant (K) for disappearance of compound from rabbit whole blood; assay type: ADME, organism-based; method in brief: as §3

SMILES: CC1(C)S[C@@H]2[C@H](NC(=O)Cc3ccccc3)C(=O)N2[C@H]1C(=O)O
Concentration (Rattus norvegicus [1]): 33.6 µg/mL
Concentration (Rattus norvegicus [2]): 20.8 µg/mL
Concentration (Rattus norvegicus [3]): 120 µg/mL
Concentration (Rattus norvegicus [4]): 6.2 µg/mL
Concentration (Rattus norvegicus [5]): 88.5 µg/mL
Concentration (Rattus norvegicus [6]): 1.1 µg/mL
Concentration (Rattus norvegicus [7]): 27.6 µg/mL
Concentration (Rattus norvegicus [8]): 15.1 µg/mL
Concentration (Rattus norvegicus [9]): 17.7 µg/mL
Concentration (Rattus norvegicus [10]): 7.5 µg/mL
Concentration (Rattus norvegicus [11]): 38.9 µg/mL
Concentration (Rattus norvegicus [12]): 2.9 µg/mL
Concentration (Rattus norvegicus [13]): 30.7 µg/mL
Concentration (Rattus norvegicus [14]): 64.6 µg/mL
Concentration (Rattus norvegicus [15]): 8.5 µg/mL
Concentration (Rattus norvegicus [16]): 2.8 µg/mL
Concentration (Rattus norvegicus [17]): 25.2 µg/mL
Concentration (Rattus norvegicus [18]): 1.3 µg/mL
Concentration (Rattus norvegicus [19]): 22.8 µg/mL
Concentration (Rattus norvegicus [20]): 0.4 µg/mL
Concentration (Rattus norvegicus [21]): 2.7 µg/mL
Concentration (Rattus norvegicus [22]): 0.3 µg/mL
Concentration (Rattus norvegicus [23]): 1.3 µg/mL
Concentration (Rattus norvegicus [24]): 0.9 µg/mL
Concentration (Rattus norvegicus [25]): 0.7 µg/mL
Concentration (Rattus norvegicus [26]): 52.5 µg/mL
Concentration (Rattus norvegicus [27]): 9.5 µg/mL
Concentration (Rattus norvegicus [28]): 2.3 µg/mL
Concentration (Rattus norvegicus [29]): 30.3 µg/mL
Concentration (Rattus norvegicus [30]): 1.4 µg/mL
Concentration (Rattus norvegicus [31]): 22.4 µg/mL
Concentration (Rattus norvegicus [32]): 0.7 µg/mL

half-life [33]: 11.4 min
half-life [34]: 28.3 min
half-life [35]: 0.6 min
K (Canis familiaris): 0.062 min⁻¹
K (Rattus norvegicus [36]): 0.025 min⁻¹
K [37]: 1.083 min⁻¹
SMILES: CN1C=c2ccccc2=C(C(=O)NCCOC(=O)C2N3C(=O)C(NC(=O)Cc4ccccc4)C3SC2(C)C)C1 (configuration not stated)
Concentration (Rattus norvegicus [14]): 6.6 µg/mL
Concentration (Rattus norvegicus [15]): 1.2 µg/mL
Concentration (Rattus norvegicus [16]): 0.2 µg/mL
Concentration (Rattus norvegicus [17]): 3 µg/mL
Concentration (Rattus norvegicus [19]): 2.5 µg/mL
Concentration (Rattus norvegicus [21]): 0.2 µg/mL
Concentration (Rattus norvegicus [23]): 0.2 µg/mL

half-life [33]: 14.5 min
half-life [38]: 9.1 min
half-life [39]: 23.4 min
half-life [40]: 3 min
half-life [34]: 92.1 min
half-life [35]: 1.9 min
K (Canis familiaris): 0.048 min⁻¹
K (Homo sapiens): 0.078 min⁻¹
K (Oryctolagus cuniculus [41]): 0.03 min⁻¹
K (Oryctolagus cuniculus [42]): 0.23 min⁻¹
K (Rattus norvegicus [36]): 0.008 min⁻¹
K [37]: 0.362 min⁻¹
SMILES: C[n+]1cccc(C(=O)NCCOC(=O)C2N3C(=O)C(NC(=O)Cc4ccccc4)C3SC2(C)C)c1.[I-] (configuration not stated)

half-life [33]: 3.6 min
half-life [38]: 15.9 min
half-life [39]: 4.3 min
half-life [40]: 0.8 min
half-life [34]: 0.6 min
K (Canis familiaris): 0.213 min⁻¹
K (Homo sapiens): 0.045 min⁻¹
K (Oryctolagus cuniculus [41]): 0.166 min⁻¹
K (Oryctolagus cuniculus [42]): 0.949 min⁻¹
K (Rattus norvegicus [36]): 1.357 min⁻¹
SMILES: CN1C=CCC(C(=O)OCOC(=O)C2N3C(=O)C(NC(=O)Cc4ccccc4)C3SC2(C)C)=C1 (configuration not stated)
